Screening data as filed in PubChem.
Avidin bead fluor = avidin bead compound fluorescence profile; hit rate 0.38% among 220,000; fluorescence (KMESF) at 10 µM; AID 1775; Avidin beads, compound fluorescence 488/530 nm, flow cytometry; active compounds read high; in the data active = fluorescence above about 47
PKD1 inh = blocks activity of human protein kinase D1; inhibition, % (concentration not given with the values); hit rate 0.056% among 200,000; Q15139; PKD1 kinase fluorescence polarization assay
GSH bead fluor = GSH bead compound fluorescence profile; AID 1776; GSH beads flow cytometry, compound fluorescence 488/530 nm; active compounds read high; hit rate 0.25% among 190,000; fluorescence (KMESF) at 10 µM; in the data active = fluorescence above about 89;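 also: glutathione beads carrying GST-tagged Bcl family fusion proteins plus one bare bead set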
ABCG2 block = inhibitors of human ABCG2 transporter, ABCB1 counter-screen; IgMXP3 cells, JC-1 efflux, flow cytometry; hit rate 0.1% among 190,000; inhibition, % at 6.6 µM; Q9UNQ0;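 active = inhibition above 80%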
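Times: 10 min at 25 °C | Test system: Two drug-resistant human cell lines, ABCG2 and ABCB1 | Quantity: 3 million cells/mL final, two lines in 1:1 ratio | Signal: Flow cytometry, 530 nm JC-1 signal | Dosing: Compound at 6.6 µM | Controls: Nicardipine and DMSO wells | Reagent: JC-1 as fluorescent efflux pump substrate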
ABCB1 inh = inhibitors of human ABCB1 transporter, ABCG2 counter-screen; hit rate 0.067% among 190,000; CCRF-Adr cells, JC-1 efflux, flow cytometry; inhibition, % at 6.6 µM; AID 1326; in the data active = inhibition above about 40%;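 also: higher value means more JC-1 retained so stronger ABCB1 efflux block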
Target sequence (P08183 whole entry, looked up): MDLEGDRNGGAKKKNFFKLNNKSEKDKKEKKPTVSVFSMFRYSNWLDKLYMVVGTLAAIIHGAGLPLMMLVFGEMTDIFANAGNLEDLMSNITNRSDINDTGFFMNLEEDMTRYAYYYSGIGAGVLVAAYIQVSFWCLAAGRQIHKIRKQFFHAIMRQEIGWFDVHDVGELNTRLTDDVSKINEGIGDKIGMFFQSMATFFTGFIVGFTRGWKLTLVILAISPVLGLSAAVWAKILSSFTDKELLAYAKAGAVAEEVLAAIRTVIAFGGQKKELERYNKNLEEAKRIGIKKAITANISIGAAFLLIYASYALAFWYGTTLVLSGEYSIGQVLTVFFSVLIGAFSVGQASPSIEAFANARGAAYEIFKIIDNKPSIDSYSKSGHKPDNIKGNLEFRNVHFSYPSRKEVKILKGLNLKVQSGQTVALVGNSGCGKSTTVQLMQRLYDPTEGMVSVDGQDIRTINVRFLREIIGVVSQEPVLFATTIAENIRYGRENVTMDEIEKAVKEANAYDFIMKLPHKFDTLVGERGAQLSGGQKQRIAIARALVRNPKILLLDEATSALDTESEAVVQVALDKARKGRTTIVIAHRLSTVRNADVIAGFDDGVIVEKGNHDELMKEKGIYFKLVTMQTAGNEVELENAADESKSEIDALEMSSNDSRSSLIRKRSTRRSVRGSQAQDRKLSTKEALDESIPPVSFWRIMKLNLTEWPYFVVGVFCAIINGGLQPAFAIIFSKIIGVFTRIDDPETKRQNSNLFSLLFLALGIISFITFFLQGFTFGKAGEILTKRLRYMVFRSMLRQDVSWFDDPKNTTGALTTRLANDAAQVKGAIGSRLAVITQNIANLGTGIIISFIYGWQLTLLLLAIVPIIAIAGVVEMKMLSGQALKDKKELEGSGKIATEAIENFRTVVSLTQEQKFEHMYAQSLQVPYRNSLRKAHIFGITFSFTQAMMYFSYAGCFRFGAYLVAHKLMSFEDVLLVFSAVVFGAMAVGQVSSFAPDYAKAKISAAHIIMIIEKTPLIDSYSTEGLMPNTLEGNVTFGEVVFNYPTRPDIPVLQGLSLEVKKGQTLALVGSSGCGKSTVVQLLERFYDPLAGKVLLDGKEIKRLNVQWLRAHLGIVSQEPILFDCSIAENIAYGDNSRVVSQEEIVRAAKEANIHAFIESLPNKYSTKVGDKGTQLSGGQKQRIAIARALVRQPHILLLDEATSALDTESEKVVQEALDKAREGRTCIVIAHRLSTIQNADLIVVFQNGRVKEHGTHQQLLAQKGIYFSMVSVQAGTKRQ
Lmaj promast = inhibitors of Leishmania major promastigote growth | hit rate 9% among 200,000 | inhibition, % at 10 µM | AID 1063 | Leishmania major promastigotes, resazurin fluorescence viability;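 also: promastigotes grown with compound for 44 hours at 28 °C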
Large screens that a line does not name were inactive. The sample as a whole holds a higher share of hits than the screen did. Rule as the data show it, unless noted: active = inhibition above about 50%; inactive = the rest.

CCc1nnc(NS(=O)(=O)c2ccc(N/C=C\C(=O)c3ccc4ccccc4c3)cc2)s1	Lmaj promast 54
CC1=CC(=C(C#N)c2nc3ccccc3s2)C=C(C)N1c1ccc(F)cc1	none
COc1ccccc1CNS(=O)(=O)N(C)C	none
Cc1cc(/C=C2\SC(=Nc3ccccc3)NC2=O)c(C)n1-c1ccc(S(N)(=O)=O)cc1	none
Cc1ccc(-c2nn[nH]n2)o1	Avidin bead fluor 81
C[n+]1c2n(c3ccccc31)N=C(c1ccc(-c3ccccc3)cc1)CS2	Lmaj promast 100
CCN(CC)S(=O)(=O)c1cc(C(=O)Nc2cc(Cl)ccc2N2CCN(C)CC2)ccc1Cl	Lmaj promast 100
COc1ccc(C2Cc3ccccc3C(=O)O2)cc1 (configuration not stated)	none
COc1ccc(-c2nc(CN(C)C(C)c3ccon3)c(C)o2)c(C)c1C (configuration not stated)	none
CCOC(=O)c1c(/N=C/c2cccc([N+](=O)[O-])c2O)sc(C)c1C	none
Cc1ccc(C(C[N+](=O)[O-])c2c(C)[nH]n(-c3ccccc3)c2=O)cc1 (configuration not stated)	Lmaj promast 97
c1ccc(Cn2nnc(CNc3ccccc3)c2-c2c(CNc3ccccc3)nnn2Cc2ccccc2)cc1	none (no result: PKD1 inh, GSH bead fluor, ABCG2 block, ABCB1 inh, Lmaj promast)
O=C(N/N=C/c1sc(N2CCCCC2)nc1-c1cccs1)C1CC1	Lmaj promast 69
O=C1c2cccc(OCC(=O)N3CCCc4ccccc43)c2CCN1Cc1cccnc1	none
Clc1ccc2c(c1)C(N1CCNCC1)Cc1ccccc1S2 (configuration not stated)	Lmaj promast 100.5
Cc1ccc(C(C)n2cc(C(=O)NCc3ccccn3)nn2)cc1 (configuration not stated)	none
CCOC(=O)C1=C(c2ccccc2)NC(=O)NC1c1ccc(OC)c(OC)c1 (configuration not stated)	none
CC(=O)c1cnc2ncnn2c1C	none
Cc1[nH]c2ccccc2c1/C=N/Nc1nc(Nc2ccc(F)cc2)nc(N2CCOCC2)n1	Lmaj promast 99.1
Fc1ccc2[nH]c3c(N4CCN(C5CCCCC5)CC4)ncnc3c2c1	Lmaj promast 84.8
O=C(N/N=C/c1ccc2c(c1)OCO2)c1cc(-c2ccccc2Cl)nc2ccccc12	Lmaj promast 56
Cc1cc(C)cc(NC(=O)COC(=O)CN=C2NS(=O)(=O)c3ccccc32)c1	none
Cc1ccc(-c2ccc(/C=C/C(=O)c3ccccc3)o2)cc1	Lmaj promast 89
COc1ccc(CN2C(=O)c3ccccc3C2=O)cc1C(=O)OC(C)C(=O)NC(N)=O (configuration not stated)	none
CCOC(=O)C1(CCc2ccccc2)CCN(Cc2nccn2CC)CC1	none
Cc1c(C(=O)OC/C(O)=C(\C#N)c2nc3ccccc3[nH]2)oc2ccccc12	none (no result: PKD1 inh, GSH bead fluor, ABCG2 block, ABCB1 inh, Lmaj promast)
Cc1cc([N+](=O)[O-])nn1Cc1ccc(C(=O)N/N=C/c2ccc(F)cc2)cc1	none (no result: PKD1 inh, GSH bead fluor, ABCG2 block, ABCB1 inh, Lmaj promast)
Cc1ccc(CN(Cc2ccco2)C(=S)NCC(=O)NCc2cccnc2)cc1	none
Cc1ccc(NC(=O)Cc2cc(C(=O)O)c3ccccc3n2)c(C)c1	none
O=C1NC(Cc2c[nH]c3ccccc23)C(=O)N1CCOc1ccccc1 (configuration not stated)	Lmaj promast 95.7
Cc1cccc(-n2c(=S)[nH]c3sc4c(c3c2=O)CCc2ccccc2-4)c1	none
C1CCC(C23CC4CC(CC(C4)C2)C3)NC1 (configuration not stated)	none
O=C(Nc1nc2ccc(S(=O)(=O)N3CCCC3)cc2s1)c1ccccn1	Lmaj promast 98.7
COc1ccc(-c2csc(NC(=O)C3CCCCN3S(=O)(=O)c3ccccc3)n2)cc1 (configuration not stated)	Lmaj promast 69.5
COC(=O)c1nc(-c2ccccc2)oc1N1CCOCC1	none
CCN(CC)CCCN=Cc1c(O)n(-c2ccccc2C)c(=O)c2ccccc12	none (no result: PKD1 inh, GSH bead fluor, ABCG2 block, ABCB1 inh, Lmaj promast)
COc1ccc(N2C(=O)CSC23C(=O)N2CCCc4cccc3c42)cc1 (configuration not stated)	none
Cc1ccc2[nH]c3c(N4CCCCCC4)ncnc3c2c1	Lmaj promast 60.0
Cc1ccccc1Nc1c(-c2ccccn2)nc2ccccn12	Lmaj promast 100.4
CCC(C(=O)Nc1cnccn1)c1ccccc1 (configuration not stated)	none
O=C(CCC1CCCN(C(=O)C2=CCCCC2)C1)N1CCN(c2ccccn2)CC1 (configuration not stated)	none
COCCNC(=S)NC(=O)CC12CC3CC(CC(C3)C1)C2	Lmaj promast 88
OCCNCc1ccc(OCc2ccc(Cl)cc2Cl)cc1	Lmaj promast 100.5
CCCCOC(=O)CCN1C(=O)/C(=C2\SC(=S)N(CCC(=O)OCCCC)C2=O)SC1=S	Lmaj promast 66
Nc1nc(-c2ccccn2)nc(N)c1Cc1ccccc1F	Lmaj promast 95.2
Cc1ccnc(NS(=O)(=O)c2ccc(NC(=O)c3cc(-c4ccc(Br)cc4)nc4ccccc34)cc2)n1	none
CCOC(=O)C1(Cc2cccc(F)c2)CCN(C(=O)c2ccoc2C)CC1	none
CCCCCc1ccc(OCCCC[n+]2cccc(C)c2)c(CCCCC)c1	Lmaj promast 101
CC(=O)c1cc(CN2CCC(N3CCC(C(=O)N4CCCC4)CC3)CC2)cs1	none
COC(=O)c1ccccc1NC(=O)c1nc2nc(C)cc(C)n2n1	Avidin bead fluor 134
CNC(=O)c1ccc(-c2ccc(Cl)c(Cl)c2)s1	Lmaj promast 56
Cc1cc(C)cc(N/C(N)=N/c2nc(C)cc(C)n2)c1	Lmaj promast 85.0
COc1c(C)cc(C(=O)C2CCCN(C(=O)CCc3scnc3C)C2)cc1C (configuration not stated)	none
O=C(Nc1ccc(N2CCCC2)c(Cl)c1)c1ccc([N+](=O)[O-])o1	Lmaj promast 101
CCCSc1nc(C)c(CC(=O)OCC)c(=O)[nH]1	none
CCn1cc(CN2CCN(CCc3ccccc3)C(CCO)C2)c(C)n1 (configuration not stated)	none
CN(C)S(=O)(=O)c1ccc(NC(=O)Cc2ccc(S(=O)(=O)N3CCOCC3)s2)cc1	none
CCC(O)CNC(=O)CCc1nnc(C2(c3ccc(Cl)cc3)CCC2)o1 (configuration not stated)	none
O=C(N1CCOCC1)N1CCN(C(=O)N2CCOCC2)CC1	none (no result: Avidin bead fluor, GSH bead fluor, ABCG2 block, ABCB1 inh)
